What all share (experiment): Continuous fluorescence kinase assay, kinetic parameters of the substrate
Holding throughout (assay type): biochemical

One assay has as its target Src (Homo sapiens, UniProt P12931). The settings on record: for Km / Vmax: initial slopes, direct fit of ν vs [S], Briggs-Haldane equation, mean ± s.e.m. of triplicate, SEM; for Catalytic Efficiency: kcat/KM (min^-1 μM^-1) normalized to the BTF substrate. In outline:
(§1)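 Sox-labelled peptide substrates were phosphorylated by the kinase and monitored continuously by fluorescence (λex 360 nm, λem 485 nm) in a fluorometer or a 96-well plate reader. KM and Vmax came from initial slopes, corrected for substrate and product fluorescence, and a direct Briggs-Haldane fit of ν vs [S]. Values are mean ± s.e.m. of triplicates. kcat/KM was normalized to the BTF substrate within each kinase.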

The target in a further assay is Akt1 (Homo sapiens, UniProt P31749). The settings on record: initial slopes, direct fit of ν vs [S], Briggs-Haldane equation, mean ± s.e.m. of triplicate, SEM. In outline: (§2)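 Sox-containing peptide substrate becomes fluorescent on phosphorylation through Mg2+ chelation-enhanced fluorescence. Fluorescence was read continuously at λex 360 nm and λem 485 nm. Reaction components were simply mixed, and the reaction was run in a fluorometer or in a 96-well fluorescence plate reader. Rates at varied substrate levels were fitted directly as ν vs [S] to the Briggs-Haldane equation. Each was run in triplicate.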
Akt1, sequence (P31749 whole entry, species assumed): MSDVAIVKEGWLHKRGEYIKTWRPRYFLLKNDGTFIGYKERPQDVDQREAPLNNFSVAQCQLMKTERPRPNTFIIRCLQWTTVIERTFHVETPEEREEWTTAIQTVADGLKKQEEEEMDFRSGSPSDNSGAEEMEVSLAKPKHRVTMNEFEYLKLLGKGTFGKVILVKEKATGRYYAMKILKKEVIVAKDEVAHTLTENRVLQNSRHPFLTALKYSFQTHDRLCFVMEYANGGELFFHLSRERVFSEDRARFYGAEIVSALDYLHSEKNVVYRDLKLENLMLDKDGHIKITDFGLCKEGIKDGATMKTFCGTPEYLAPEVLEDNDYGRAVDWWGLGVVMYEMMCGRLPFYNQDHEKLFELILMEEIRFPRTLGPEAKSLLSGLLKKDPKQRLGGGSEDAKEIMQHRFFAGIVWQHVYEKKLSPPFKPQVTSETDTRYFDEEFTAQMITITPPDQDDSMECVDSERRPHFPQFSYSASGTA

A further assay concerns the target PKA (Homo sapiens, UniProt P17612). As to conditions: for Km / Vmax: initial slopes, direct fit of ν vs [S], Briggs-Haldane equation, mean ± s.e.m. of triplicate, SEM. In a few lines:
as §1

A further assay addresses PKCδ (Homo sapiens, UniProt Q05655).
The target of another assay is Pim2 (Homo sapiens, UniProt Q9P1W9). The settings on record: initial slopes, direct fit of ν vs [S], Briggs-Haldane equation, mean ± s.e.m. of triplicate, SEM.
Pim2, sequence (Q9P1W9 whole entry, species assumed): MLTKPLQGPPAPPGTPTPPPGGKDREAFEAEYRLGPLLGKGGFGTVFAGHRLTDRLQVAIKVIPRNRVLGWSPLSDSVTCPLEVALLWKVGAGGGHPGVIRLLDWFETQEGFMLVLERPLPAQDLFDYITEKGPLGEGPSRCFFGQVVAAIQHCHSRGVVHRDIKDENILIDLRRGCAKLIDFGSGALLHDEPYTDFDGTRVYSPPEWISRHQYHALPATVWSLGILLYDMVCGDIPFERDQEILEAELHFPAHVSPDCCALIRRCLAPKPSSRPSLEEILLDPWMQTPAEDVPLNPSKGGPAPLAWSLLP
For another assay, the target named is Abl (Homo sapiens, UniProt P00519). The settings on record: initial slopes, direct fit of ν vs [S], Briggs-Haldane equation, mean ± s.e.m. of triplicate, SEM. In outline:
as §2

A further assay addresses MK2 (Homo sapiens, UniProt P49137). The settings on record: initial slopes, direct fit of ν vs [S], Briggs-Haldane equation, mean ± s.e.m. of triplicate, SEM. In a few lines:
as §2

The target in the next assay is IRK (Homo sapiens, UniProt P06213). As to conditions: for Km / Vmax: initial slopes, direct fit of ν vs [S], Briggs-Haldane equation, mean ± s.e.m. of triplicate, SEM; for Catalytic Efficiency: kcat/KM (min^-1 μM^-1) normalized to the BTF substrate. In outline: as §1
IRK, sequence (P06213 1012-1310 limits assumed): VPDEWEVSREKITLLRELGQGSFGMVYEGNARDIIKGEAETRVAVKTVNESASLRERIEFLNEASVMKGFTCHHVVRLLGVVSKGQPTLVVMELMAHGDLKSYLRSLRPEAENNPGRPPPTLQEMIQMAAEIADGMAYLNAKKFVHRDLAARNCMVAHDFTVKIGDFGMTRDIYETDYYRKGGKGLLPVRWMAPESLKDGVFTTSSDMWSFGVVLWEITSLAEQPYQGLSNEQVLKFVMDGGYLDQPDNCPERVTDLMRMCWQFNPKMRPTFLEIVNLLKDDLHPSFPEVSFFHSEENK
Another assay addresses PKCβI (Homo sapiens, UniProt P05771).
Where [1] appears, read: initial slopes, direct fit of ν vs [S], Briggs-Haldane equation, mean ± s.e.m. of triplicate, NS = Not a Substrate, SEM.

A word on the Km: it is the concentration of substrate that gives half-maximal velocity. For orientation: Vmax means the rate approached at saturating substrate.

PKCδ, sequence (Q05655 whole entry): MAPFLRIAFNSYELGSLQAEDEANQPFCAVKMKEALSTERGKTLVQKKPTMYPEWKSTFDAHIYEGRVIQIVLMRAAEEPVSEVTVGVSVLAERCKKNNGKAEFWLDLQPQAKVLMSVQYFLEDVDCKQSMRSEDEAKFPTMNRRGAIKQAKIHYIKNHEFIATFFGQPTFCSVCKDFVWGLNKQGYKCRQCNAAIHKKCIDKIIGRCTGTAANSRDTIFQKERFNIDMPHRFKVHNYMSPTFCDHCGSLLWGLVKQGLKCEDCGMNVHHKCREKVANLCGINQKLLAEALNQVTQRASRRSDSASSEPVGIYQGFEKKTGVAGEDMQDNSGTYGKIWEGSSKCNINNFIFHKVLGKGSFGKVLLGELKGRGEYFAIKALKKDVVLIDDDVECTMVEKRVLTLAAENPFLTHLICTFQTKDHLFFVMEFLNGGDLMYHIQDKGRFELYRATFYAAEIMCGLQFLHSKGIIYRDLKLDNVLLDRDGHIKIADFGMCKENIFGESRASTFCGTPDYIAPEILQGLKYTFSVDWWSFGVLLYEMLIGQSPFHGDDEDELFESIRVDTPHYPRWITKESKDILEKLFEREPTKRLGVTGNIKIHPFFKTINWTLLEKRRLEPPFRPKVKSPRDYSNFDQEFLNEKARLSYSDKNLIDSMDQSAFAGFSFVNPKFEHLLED
PKCβI, sequence (P05771 whole entry): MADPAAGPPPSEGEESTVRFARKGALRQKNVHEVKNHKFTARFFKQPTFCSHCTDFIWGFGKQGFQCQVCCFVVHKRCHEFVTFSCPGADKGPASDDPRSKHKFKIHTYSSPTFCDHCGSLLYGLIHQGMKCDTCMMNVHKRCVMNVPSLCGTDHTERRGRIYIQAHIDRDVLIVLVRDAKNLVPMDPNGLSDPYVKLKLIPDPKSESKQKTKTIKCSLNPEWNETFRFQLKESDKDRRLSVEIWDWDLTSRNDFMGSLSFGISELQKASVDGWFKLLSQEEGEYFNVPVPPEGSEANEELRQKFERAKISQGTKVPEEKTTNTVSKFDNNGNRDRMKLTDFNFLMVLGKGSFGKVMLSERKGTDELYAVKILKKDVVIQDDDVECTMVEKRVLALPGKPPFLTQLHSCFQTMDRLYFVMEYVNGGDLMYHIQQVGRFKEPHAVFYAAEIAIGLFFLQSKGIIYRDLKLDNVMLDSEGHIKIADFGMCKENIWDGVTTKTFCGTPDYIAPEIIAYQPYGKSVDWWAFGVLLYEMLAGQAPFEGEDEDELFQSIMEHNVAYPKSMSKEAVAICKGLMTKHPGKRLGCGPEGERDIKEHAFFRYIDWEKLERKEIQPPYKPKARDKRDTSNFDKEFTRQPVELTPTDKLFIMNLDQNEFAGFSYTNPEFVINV
Abl, sequence (P00519 whole entry, species assumed): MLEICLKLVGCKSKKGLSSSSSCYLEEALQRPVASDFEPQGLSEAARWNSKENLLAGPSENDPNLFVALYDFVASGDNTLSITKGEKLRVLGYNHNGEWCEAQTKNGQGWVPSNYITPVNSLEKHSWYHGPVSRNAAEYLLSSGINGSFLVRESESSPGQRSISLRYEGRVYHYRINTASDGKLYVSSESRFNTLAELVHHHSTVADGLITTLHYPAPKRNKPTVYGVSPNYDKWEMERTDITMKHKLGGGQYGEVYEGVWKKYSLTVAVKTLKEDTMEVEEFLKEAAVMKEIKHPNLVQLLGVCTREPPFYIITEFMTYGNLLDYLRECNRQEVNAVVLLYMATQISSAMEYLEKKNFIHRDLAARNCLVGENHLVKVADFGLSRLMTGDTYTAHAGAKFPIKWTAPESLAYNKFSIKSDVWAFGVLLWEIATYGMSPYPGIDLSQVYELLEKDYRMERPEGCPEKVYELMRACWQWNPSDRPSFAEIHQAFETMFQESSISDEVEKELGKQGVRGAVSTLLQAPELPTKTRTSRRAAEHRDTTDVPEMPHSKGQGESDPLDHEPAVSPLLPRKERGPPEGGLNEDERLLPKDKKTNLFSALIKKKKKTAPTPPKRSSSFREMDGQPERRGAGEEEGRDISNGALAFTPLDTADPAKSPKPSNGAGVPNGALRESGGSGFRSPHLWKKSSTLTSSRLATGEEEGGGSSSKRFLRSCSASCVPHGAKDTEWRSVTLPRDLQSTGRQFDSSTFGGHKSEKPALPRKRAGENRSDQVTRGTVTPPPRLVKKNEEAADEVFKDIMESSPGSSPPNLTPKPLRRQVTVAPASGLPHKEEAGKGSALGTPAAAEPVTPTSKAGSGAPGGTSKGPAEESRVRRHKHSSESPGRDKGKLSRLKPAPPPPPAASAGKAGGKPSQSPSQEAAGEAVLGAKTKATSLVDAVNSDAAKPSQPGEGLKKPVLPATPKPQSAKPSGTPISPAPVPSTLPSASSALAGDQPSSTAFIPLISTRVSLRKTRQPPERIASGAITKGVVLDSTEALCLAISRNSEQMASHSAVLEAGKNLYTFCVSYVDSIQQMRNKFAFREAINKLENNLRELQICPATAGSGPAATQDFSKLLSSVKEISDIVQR
MK2, sequence (P49137 whole entry, species assumed): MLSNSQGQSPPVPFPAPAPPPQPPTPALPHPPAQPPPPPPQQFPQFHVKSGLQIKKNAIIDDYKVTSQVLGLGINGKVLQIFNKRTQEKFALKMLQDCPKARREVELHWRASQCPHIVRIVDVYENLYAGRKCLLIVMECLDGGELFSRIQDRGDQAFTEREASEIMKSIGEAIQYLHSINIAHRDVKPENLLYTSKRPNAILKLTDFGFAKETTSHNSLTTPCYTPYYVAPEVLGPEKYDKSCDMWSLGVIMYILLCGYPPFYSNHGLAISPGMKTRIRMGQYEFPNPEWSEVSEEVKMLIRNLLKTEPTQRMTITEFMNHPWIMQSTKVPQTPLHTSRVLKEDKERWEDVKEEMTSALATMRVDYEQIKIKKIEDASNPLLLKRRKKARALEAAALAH

Take “Ac-AEE-CSox-IY*GEFEAKKKK-CONH2 [Src RDF]”: at Src, the Km came to 7 ± 1 µM, the Vmax came to 3.4 ± 0.2 µmol/mg/min and the “Catalytic Efficiency” value is 28.

Take “Ac-ARKRERAYS*F-CSox-HHA-CONH2 [Akt1 RDF]”: on Akt1, the Km was 0.69 ± 0.11 µM and the Vmax stood at 2.5 ± 0.2 µmol/mg/min.

On to Ac-LRRAS*L-DPro-Sox-G-CONH2 [PKA BTF], for which, on PKA, the Km is 2.7 ± 0.4 µM and the Vmax came to 26.5 ± 1.1 µmol/mg/min.

On to Ac-RKRKGS*F-CSox-YGG-CONH2 [PKCδ RDF], for which the “turnover by the kinase (in words)” value at PKCδ (Figure S3) was “excellent substrates”. For the same substance, on PKCδ (setting [1]), the Km amounted to 0.48 ± 0.07 µM and the Vmax came out at 0.39 ± 0.02 µmol/mg/min.

For the substance “Ac-ARKRRRHPS*G-CSox-PTA-CONH2 [Pim2 RDF]”, at Pim2, the Km is 1.4 ± 0.1 µM and the Vmax was 0.67 ± 0.02 µmol/mg/min.

As for Ac-Sox-PEIY*GEFEAKKKK-CONH2 [Src BTF], at Src, the Km was 30.7 ± 5.8 µM, the Vmax was found to be 0.54 ± 0.04 µmol/mg/min and the “Catalytic Efficiency” value was 1.

As to Ac-E-CSox-IY*AAPFAKKK-CONH2 [Abl RDF], on Abl, the Km was found to be 10.5 ± 1.5 µM and the Vmax worked out at 19.1 ± 1.0 µmol/mg/min.

Regarding Ac-ALRRAS*L-CSox-AA-CONH2 [PKA RDF], on PKA, the Michaelis constant (Km) was determined as 2.6 ± 0.3 µM and the Vmax turned out to be 17.9 ± 0.8 µmol/mg/min. In addition, the “Catalytic Efficiency” value at PKA (kcat/KM (min^-1 μM^-1) normalized to the BTF substrate) stood at 1.

In the case of Ac-AHLQRQLS*I-CSox-HH-CONH2 [MK2 RDF], at MK2, the Km came out at 1.2 ± 0.2 µM and the Vmax was determined as 1.3 ± 0.1 µmol/mg/min.

Take “Ac-Sox-PGDY*-Nle-TMQIGKK-CONH2 [IRK BTF]”: on IRK, the Km was found to be 25.7 ± 0.7 µM, the Vmax came out at 7.3 ± 2.2 µmol/mg/min and the “Catalytic Efficiency” value worked out at 1.

Consider Ac-LKR-CSox-AS*FKKFA-CONH2 [PKCβI RDF], for which the “turnover by the kinase (in words)” value at PKCβI (Figure S3) is “excellent substrates”. At PKCβI (setting [1]), the Km amounted to 0.81 ± 0.18 µM and the Vmax amounted to 0.76 ± 0.06 µmol/mg/min.

For “Ac-R-CSox-DY*-Nle-TMQIGKK-CONH2 [IRK RDF]”, at IRK, the Km came out at 27.1 ± 3.9 µM, the Vmax was 6.3 ± 0.4 µmol/mg/min and the “Catalytic Efficiency” value came out at 1.

The values above are taken from publication PMC2637182 (Journal of the American Chemical Society, 2008).
